HTRA1 inhibitor: inhibitors of human serine peptidase HTRA1 | hit rate 0.5% among 340,000 | inhibition, % at 5.96 µM | recombinant HTRA1, FP-rhodamine activity-based probe, fluorescence polarization | Q92743; in the data active means inhibition above about 36%
Target sequence (Q92743 whole entry, looked up): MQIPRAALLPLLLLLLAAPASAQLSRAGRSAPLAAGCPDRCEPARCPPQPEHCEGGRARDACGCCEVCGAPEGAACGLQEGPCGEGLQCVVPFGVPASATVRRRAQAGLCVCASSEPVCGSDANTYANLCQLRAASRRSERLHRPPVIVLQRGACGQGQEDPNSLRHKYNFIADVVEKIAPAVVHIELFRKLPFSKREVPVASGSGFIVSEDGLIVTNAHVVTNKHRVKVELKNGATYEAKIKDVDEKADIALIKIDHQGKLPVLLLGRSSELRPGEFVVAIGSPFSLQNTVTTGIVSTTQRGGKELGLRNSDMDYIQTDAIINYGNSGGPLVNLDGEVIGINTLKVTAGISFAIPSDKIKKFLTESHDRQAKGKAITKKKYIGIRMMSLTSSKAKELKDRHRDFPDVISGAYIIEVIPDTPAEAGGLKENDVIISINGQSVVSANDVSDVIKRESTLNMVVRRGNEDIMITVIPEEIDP
mABHD4 FP: inhibits mouse alpha/beta hydrolase domain 4 | Q8VD66 | hit rate 0.54% among 370,000 | purified mABHD4, FP-Rh probe fluorescence polarization | AID 720543 | inhibition, % at 8.92 µM;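 active means inhibition exceeding the mean over every tested compound plus 3 SD, cut at about 30% in these data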
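system = mouse ABHD4 enzyme, wild type | medium = HEPES pH 7.0, NaCl, Pluronic buffer | also added = FP-Rh probe | incubation = Enzyme–compound pre-incubation 45 min, then probe 60 min, both 25 °C | technique = fluorescence polarization, excitation 525 nm, emission 598 nm, BODIPY TMR filters | controls = S159A mutant high control, sample median low control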
Tn7 DDE FP: DD(E)-Tn7 binding inhibition, primary FP screen; hit rate 0.13% among 370,000; AID 720508; FP displacement of FITC-Tn7 peptide from fibrin DD(E); 0% = median of compound wells per plate; P02675; inhibition, % at 8.3 µM;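 active means inhibition above the mean of compounds falling within the control limits plus 3 SD of them, cut at about 14% in these data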
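Assay system: Human fibrin DD(E) protein | Medium: Tris buffer with calcium and detergent, pH 7.8 | Reagent: 0.1 µM fluorescent Tn7 | Compound dosing: Single point at 8.3 µM | Times: 10 min preincubation, 3 h with tracer, room temperature | Detection: Fluorescence polarization of the labelled Tn7 tracer | Controls: Aha-Tn7 high control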
TCR CD3 inh: blocks the human TCR-CD3 interaction; TAMRA-labeled TCR probe fluorescence, biochemical; inhibition, % at 9.4 µM; hit rate 0.37% among 360,000; in the data active means inhibition above about 19%;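 further: recombinant mutant TCR 2C K166C tagged with TAMRA read by polarization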
SIAE primary: human SIAE inhibition, primary screen; Q9HAT2; SIAE FP-Rh probe binding, fluorescence polarization; inhibition, % at 9.66 µM; hit rate 0.69% among 370,000; AID 1053197;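 active means inhibition above a cutoff: mean of compounds within the control limits plus 3 SD of those, cut at about 17% in these data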
DDE Tn6 FP inh: DD(E)-Tn6 binding inhibition, primary FP screen; hit rate 0.21% among 370,000; inhibition, % at 8.3 µM; AID 720509; Fibrin DD(E) TRITC-Tn6 fluorescence polarization displacement;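 active means inhibition above a per-campaign cutoff: mean of compounds within control limits plus 3 SD, cut at about 15% in these data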
SIAE confirm: confirmation of human SIAE inhibitors. shares compounds with SIAE primary. SIAE FP-Rh activity-based probe, fluorescence polarization. inhibition, % at 9.66 µM. hit rate 13% among 2,300. AID 1117263;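 active means mean inhibition of the replicates above the hit cutoff set in the primary screen, cut at about 17% in these data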;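 further: inhibitors lower polarization as more probe stays unbound to SIAE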
Of the large screens only hits and unclear results are named; the others gave an inactive call (follow-up assays come after a bar, where shown). An excerpt weighted towards active compounds, which were near 1.8% of everything screened.

Nc1ccc(C(=O)N/N=C/c2sc(N3CCOCC3)nc2-c2ccccc2)cc1	SIAE primary 17 | SIAE confirm inactive
CCCCN1CCN(C(=O)c2cn(C(C)c3ccccc3)nn2)CC1 (stereo not drawn)	none (no result: HTRA1 inhibitor, TCR CD3 inh)
COc1ccc(S(=O)(=O)Nc2ccccc2)cc1	none
O=C(NCc1cccs1)c1cccc(Nc2nc3ccc(Br)cc3[nH]2)c1	SIAE primary 43 | SIAE confirm 22
Cc1ccc(S(=O)(=O)N2CCC(C(=O)NCCCN3CCOCC3)CC2)cc1C	SIAE primary 18.3 | SIAE confirm inactive
CCN(CC)C(=O)c1cn(-c2cccc(OC)c2)c(=O)c2ccccc12	SIAE primary 20.6 | SIAE confirm inactive
O=C(CSc1nnc(-c2ccccn2)o1)Nc1ccccc1	none
CCCC(C)NC(=O)CSc1nc(-c2ccccc2)cn1N (stereo not drawn)	SIAE primary 17 | SIAE confirm inactive
COC(=O)C1=C(C)N(Cc2ccccc2C(F)(F)F)C(=NCc2ccccc2C(F)(F)F)NC1c1cccc(C(F)(F)F)c1 (stereo not drawn)	none (no result: HTRA1 inhibitor)
CCC(C)NC(=O)CS(=O)Cc1nc(-c2cccc(C)c2)oc1C (stereo not drawn)	SIAE primary 25 | SIAE confirm inactive
CCCCNC(=O)CS(=O)Cc1nc(-c2cccc(C)c2)oc1C (stereo not drawn)	SIAE primary 26 | SIAE confirm inactive
Fc1ccc(-c2csc(NC(=S)Nc3ccccc3)n2)cc1	SIAE primary 17 | SIAE confirm inactive
CCOC(=O)COc1cc(-n2c(=S)[nH]c3cc(OC)c(OC)cc3c2=O)c(Cl)cc1Cl	none
CC(OC(=O)c1ccc(Cl)nc1)C(=O)NC1CCCC1 (stereo not drawn)	SIAE primary 19.1 | SIAE confirm inactive
Fc1ccc(C2CCCCN2Cc2nc(CC3CC3)no2)cc1 (stereo not drawn)	none
O=C(CNS(=O)(=O)c1ccc(Br)s1)N1CCN(c2ccccn2)CC1	none (no result: HTRA1 inhibitor, TCR CD3 inh)
Cc1ccccc1Cn1c2ccccc2c2cnn(CC(=O)NCc3ccccn3)c(=O)c21	SIAE primary 20.5 | SIAE confirm inactive
CCN(CC)C1=NC=CC(c2ccccc2)=CC1C (stereo not drawn)	SIAE primary 28.5 | SIAE confirm inactive
COc1ccc(C2(C)CC(C)(C)Nc3ccccc32)cc1 (stereo not drawn)	none
COc1ccc(NC(=O)NNC(=O)COc2ccc3ccccc3c2)cc1	SIAE primary 18 | SIAE confirm inactive
CC(=O)Nc1ccc(N2C(C(C)=O)=NN(c3ccc(Cl)cc3)C2c2sccc2C)cc1 (stereo not drawn)	SIAE primary 21.3 | SIAE confirm inactive
COc1cc(/C=C/C(=O)OCC(=O)N2CCc3ccccc3C2)ccc1O	SIAE primary 21 | SIAE confirm inactive
CSC1=NC(C)(C)C=C(/C=C/c2ccc(Cl)cc2)N1	SIAE primary 17 | SIAE confirm inactive
COC(=O)CC[C@@H](/C=C/C(=O)OC(C)(C)C)Sc1ccc(C(C)(C)C)cc1	none (no result: HTRA1 inhibitor, TCR CD3 inh)
COc1ccc(S[C@]2(C(=O)N3CCCC3)CC(=O)N(C(=O)Nc3ccc(C)c(Cl)c3)[C@@H]2c2ccc(OC)cc2)cc1	none (no result: HTRA1 inhibitor, TCR CD3 inh)
COc1ccc(S(=O)(=O)N2CCOCC2)cc1NC(=O)CCCOc1ccc(C(C)=O)cc1	none
Cn1c(SCC(=O)c2ccc3c(c2)OCO3)nnc1-c1ccccn1	SIAE primary 25.5 | SIAE confirm inactive
CCOC(=O)C1CCCN(C(=O)c2ccc(OC)c([N+](=O)[O-])c2)C1 (stereo not drawn)	SIAE primary 29.7 | SIAE confirm inactive
COCCCN1C(=O)[C@H](CC(=O)NCC2CCCCC2)[C@]2(C(=O)OC)CCCCC=C12	none (no result: HTRA1 inhibitor, TCR CD3 inh)
[C-]#[N+][C@]12C(=O)[C@H](C=C(Cl)[C@@]1(C)C=C)C(C)(C)[C@H]1C(=O)N(C)c3cccc2c31	none (no result: HTRA1 inhibitor, TCR CD3 inh)
Cc1sc(N/N=C/c2cccnc2)nc1-c1ccccc1	SIAE primary 17.2 | SIAE confirm inactive
O=C(NCCCN1CCOCC1)c1cc(-c2cccs2)on1	SIAE primary 21 | SIAE confirm inactive
